This note sets out measurements from ChEMBL document CHEMBL1177638, “Synthesis of pyrrolo[3,2-h]quinolinones with good photochemotherapeutic activity and no DNA damage” (Bioorg Med Chem, 2010).

Common to all, as to assay type: functional, cell-based
Assay [1] concerns Jurkat. In words: Phototoxicity against human Jurkat cells irradiated with 3.75 J/cm'2 after 72 hrs by MTT assay. The following applies: light or radiation study. Summed up: (§1)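 Cells were seeded at 8 × 10³ and preincubated 18 h at 37 °C, 5% CO₂. Jurkat and K-562 grew in RPMI-1640, MCF-7 and NCTC-2544 in DMEM, and LoVo in Ham's F12, all with 10% FBS plus penicillin and streptomycin. Compounds in DMSO were diluted in HBSS, pH 7.2 (range 20–0.31; DMSO ≤1%) and applied 30 min at 37 °C. Wells were then UV-A irradiated (365 nm; 2.5 or 3.75 J/cm²), medium was replaced, and MTT was read after 72 h.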

For assay [2], the system named is Jurkat. In words: Phototoxicity against human Jurkat cells irradiated with 2.5 J/cm'2 after 72 hrs by MTT assay. Conditions: light or radiation study. Summed up:
as §1

Assay [3] is described as follows: Phototoxicity against human sNCTC-2544 cells irradiated with 3.75 J/cm'2 after 72 hrs by MTT assay. Conditions: NCTC-2544, light or radiation study. The method in brief:
as §1

Assay [4] is described as follows: Phototoxicity against human sNCTC-2544 cells irradiated with 2.5 J/cm'2 after 72 hrs by MTT assay. The following applies: NCTC-2544, light or radiation study. Summed up: as §1
Assay [5] concerns MCF7. In words: Phototoxicity against human MCF7 cells irradiated with 3.75 J/cm'2 after 72 hrs by MTT assay. Conditions: MCF7, light or radiation study. The method in brief:
as §1

Assay [6] relates to MCF7. In words: Phototoxicity against human MCF7 cells irradiated with 2.5 J/cm'2 after 72 hrs by MTT assay. Conditions: MCF7, light or radiation study. Summed up: as §1
The subject of assay [7] is LoVo. In words: Phototoxicity against human LoVo cells irradiated with 3.75 J/cm'2 after 72 hrs by MTT assay. Conditions: light or radiation study. Summed up:
as §1

The test system of assay [8] is LoVo. In words: Phototoxicity against human LoVo cells irradiated with 2.5 J/cm'2 after 72 hrs by MTT assay. Conditions: light or radiation study. Summed up: as §1
For assay [9], the system named is K562. In words: Phototoxicity against human K562 cells irradiated with 3.75 J/cm'2 after 72 hrs by MTT assay. The following applies: K562, light or radiation study. Summed up: as §1
Assay [10] relates to K562. In words: Phototoxicity against human K562 cells irradiated with 2.5 J/cm'2 after 72 hrs by MTT assay. Conditions: K562, light or radiation study. Summed up:
as §1

`CCOC(=O)c1cc2c(n1Cc1ccc(C)cc1)-c1[nH]c(=O)c(S(=O)(=O)c3ccccc3)cc1CC2`: the IC50 was found to be 1.2 µM with Jurkat [1]; 1.5 µM in the assay with Jurkat [2]; 2.2 µM in assay [3]; 2.7 µM in assay [4]; 1.4 µM in the assay with MCF7 [5]; 1.7 µM with MCF7 [6]. The IC50 in the assay on LoVo [7] is 1 µM; with LoVo [8], 1.6 µM; in the assay with K562 [9], 1 µM; with K562 [10] it was 1.3 µM.

On to `O=c1[nH]c2c(cc1S(=O)(=O)c1ccccc1)CCc1cc[nH]c1-2`, for which the IC50 (with Jurkat [1]; in the assay with Jurkat [2]; in [3]; in [4]; in the assay on MCF7 [5]; with MCF7 [6]) was above 20 µM in each case. The IC50 with LoVo [7], in the assay with LoVo [8], in the assay with K562 [9] and in the assay with K562 [10] was above 20 µM each time.

`O=c1[nH]c2c(cc1S(=O)(=O)c1ccccc1)CCc1ccn(Cc3ccccc3)c1-2`: the IC50 is 1.1 µM in the assay on Jurkat [1]; 1.3 µM with Jurkat [2]; 5.5 µM in [3]; 7.5 µM in assay [4]; 1.7 µM in the assay on MCF7 [5]; 4 µM with MCF7 [6]. The IC50 in the assay with LoVo [7] turned out to be 2.2 µM; in the assay on LoVo [8], 2.6 µM; in the assay with K562 [9], 3.3 µM; in the assay with K562 [10] it was 4.8 µM.

`O=c1[nH]c2c(cc1S(=O)(=O)c1ccccc1)CCc1ccn(-c3ccccc3)c1-2`: the IC50 (in the assay on Jurkat [1]; in the assay with Jurkat [2]; in [3]; in [4]; in the assay with MCF7 [5]; in the assay on MCF7 [6]) was above 20 µM each time. The IC50 in the assay with LoVo [7], with LoVo [8], with K562 [9] and in the assay on K562 [10] was above 20 µM throughout.

In the case of `COc1ccc(Cn2ccc3c2-c2[nH]c(=O)c(S(=O)(=O)c4ccccc4)cc2CC3)cc1`, the IC50 in the assay with Jurkat [1] was found to be 1.2 µM; with Jurkat [2], 1.6 µM; in assay [3] it was 2.7 µM; in assay [4], 4.3 µM; in the assay on MCF7 [5] it was 1.8 µM; in the assay with MCF7 [6], 4.2 µM. For the same compound, the IC50 worked out at 2 µM in the assay on LoVo [7], 2.8 µM in the assay on LoVo [8], 2.5 µM in the assay with K562 [9] and 3.1 µM in the assay on K562 [10].

As to `CCOC(=O)c1cc2c([nH]1)-c1[nH]c(=O)c(S(=O)(=O)c3ccccc3)cc1CC2`, the IC50 with Jurkat [1] was 2.5 µM; in the assay with Jurkat [2], 3.5 µM; in assay [3], 7.2 µM; in [4] it was 9.3 µM; in the assay with MCF7 [5] it was 4.3 µM; with MCF7 [6] it was 6.1 µM. Besides, the IC50 in the assay on LoVo [7] worked out at 4.6 µM; in the assay with LoVo [8] it was 5.5 µM; with K562 [9], 5.3 µM; in the assay with K562 [10], 6.1 µM.

Turning to `Cn1ccc2c1-c1[nH]c(=O)c(S(=O)(=O)c3ccccc3)cc1CC2`, the IC50 (in the assay with Jurkat [1]; with Jurkat [2]; in assay [3]; in [4]; in the assay on MCF7 [5]; in the assay on MCF7 [6]) was above 20 µM each time. In addition, the IC50 with LoVo [7], in the assay with LoVo [8], in the assay with K562 [9] and with K562 [10] was above 20 µM each time.

Consider `Cc1ccc(Cn2ccc3c2-c2[nH]c(=O)c(S(=O)(=O)c4ccccc4)cc2CC3)cc1`, for which the IC50 was 1.2 µM in the assay on Jurkat [1]; 1.6 µM with Jurkat [2]; 2.6 µM in assay [3]; 3.3 µM in assay [4]; 2.4 µM in the assay with MCF7 [5]; 3.8 µM with MCF7 [6]. Besides, the IC50 in the assay on LoVo [7] stood at 2.3 µM; in the assay with LoVo [8], 2.7 µM; in the assay with K562 [9] it was 2.4 µM; in the assay on K562 [10] it was 2.7 µM.

On to `N#Cc1cc2c([nH]c1=O)-c1c(ccn1S(=O)(=O)c1ccccc1)CC2`, for which the 50% inhibitory concentration (IC50) (with Jurkat [1]; in the assay with Jurkat [2]; in [3]; in assay [4]; with MCF7 [5]; in the assay on MCF7 [6]) was above 20 µM throughout. Moreover, the IC50 in the assay on LoVo [7], with LoVo [8], with K562 [9] and in the assay on K562 [10] was above 20 µM throughout.

Turning to `O=c1[nH]c2c(cc1S(=O)(=O)c1ccccc1)CCc1ccn(S(=O)(=O)c3ccccc3)c1-2`, the IC50 (in the assay with Jurkat [1]; in the assay on Jurkat [2]; in [3]; in [4]; in the assay on MCF7 [5]; in the assay with MCF7 [6]) was above 20 µM throughout. For the same compound, the IC50 in the assay with LoVo [7], in the assay with LoVo [8], in the assay with K562 [9] and in the assay with K562 [10] was above 20 µM throughout.
